Measured values: article PMC7127420 (European Journal of Medicinal Chemistry, 2008)
Where two headings read alike, the source gives them in different places.

Legend:
[1] = test system: human T-lymphocyte (CEM) cells; experiment: Cytostatic activity in mock-infected CEM cells; format: cell-based; details: concentration required to reduce mock-infected CEM cell viability by 50%
How it was run: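 Mock-infected CEM cell cultures were run alongside the HIV-infected CEM cultures. CC50 was the compound concentration inhibiting CEM cell proliferation by 50%.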

[2] = test system: HIV-1(IIIB); details: ref [1], cited from earlier work; for EC50: read-out: EC50 HIV-1(IIIB), CEM cells
[3] = target: recombinant HIV-2 RT (Human immunodeficiency virus type 2 subtype A, UniProt P04584); experiment: Anti-reverse transcriptase assay, HIV-2 RT; format: biochemical, HIV-2(ROD)
recombinant HIV-2 RT, sequence (P04584 613-1171 limits assumed): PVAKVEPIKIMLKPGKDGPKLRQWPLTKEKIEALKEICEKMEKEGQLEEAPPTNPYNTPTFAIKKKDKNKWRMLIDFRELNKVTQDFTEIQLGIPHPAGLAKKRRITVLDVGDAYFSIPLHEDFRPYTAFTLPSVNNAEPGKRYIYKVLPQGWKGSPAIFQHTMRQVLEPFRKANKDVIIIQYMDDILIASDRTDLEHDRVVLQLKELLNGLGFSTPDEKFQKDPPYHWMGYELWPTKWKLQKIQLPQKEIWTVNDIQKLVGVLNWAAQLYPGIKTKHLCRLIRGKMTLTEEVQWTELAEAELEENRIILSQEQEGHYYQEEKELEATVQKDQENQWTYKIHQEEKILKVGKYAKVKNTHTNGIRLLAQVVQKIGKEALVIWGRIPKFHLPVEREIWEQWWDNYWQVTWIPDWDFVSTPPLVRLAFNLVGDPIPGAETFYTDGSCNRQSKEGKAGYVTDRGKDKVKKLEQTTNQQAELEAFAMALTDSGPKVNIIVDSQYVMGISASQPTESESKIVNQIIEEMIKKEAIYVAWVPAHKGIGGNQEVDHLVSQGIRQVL
recombinant HIV-2 RT, sequence (P04584 613-1051 partner limits assumed): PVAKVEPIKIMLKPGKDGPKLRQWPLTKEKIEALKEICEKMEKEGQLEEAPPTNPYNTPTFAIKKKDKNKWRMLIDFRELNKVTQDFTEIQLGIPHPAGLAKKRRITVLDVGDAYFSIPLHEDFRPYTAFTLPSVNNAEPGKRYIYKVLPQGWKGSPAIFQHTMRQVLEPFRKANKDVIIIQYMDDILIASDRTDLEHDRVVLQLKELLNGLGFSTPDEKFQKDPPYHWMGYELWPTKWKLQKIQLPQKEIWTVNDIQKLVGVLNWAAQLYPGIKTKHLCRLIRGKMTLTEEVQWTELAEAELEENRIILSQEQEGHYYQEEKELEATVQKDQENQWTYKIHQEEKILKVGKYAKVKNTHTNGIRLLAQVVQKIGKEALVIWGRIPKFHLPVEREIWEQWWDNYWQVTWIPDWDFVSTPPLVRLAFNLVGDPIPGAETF
How it was run: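 Recombinant RT derived from HIV-2(ROD). Substrate was [8-3H]dGTP (2.5 μM) on poly(C).oligo(dG)12–18 (0.1 mM), with inhibitor at various concentrations. Incubated 37 °C for 30 min, then stopped with yeast RNA and trichloroacetic acid in Na4P2O7 and held on ice 30 min. Acid-insoluble radioactivity was counted; IC50 was the concentration giving 50% inhibition of RT activity.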

[4] = test system: HIV-2(ROD); details: read-out: EC50 HIV-2(ROD); CEM cells; racemic mixture; ref [1]; cited from earlier work
[5] = test system: human T-lymphocyte (CEM) cells; details: mock-infected CEM cells; racemic mixture; ref [1]; cited from earlier work
[6] = test system: HIV-1(IIIB); experiment: Inhibition of HIV-1; format: cell-based, Human immunodeficiency virus type 1; details: relative to 8

Compound: 2-Adamantan-1-ylmethyl-3-(2-dimethylaminoethyl)-thiazolidin-4-one [Compound 20]
- CC50 [1]: 43 ± 20.1 µM

Compound: Cc1cc(C)nc(N2C(=O)CSC2C23CC4CC(CC(C4)C2)C3)c1 (single isomer, unassigned) [levo isomer]
- fold less active than the (+)-isomer (anti-HIV-1 activity) [2]: more than 60 fold

Compound: Cc1cc(C)nc(N2C(=O)CS[C@@H]2C23CC4CC(CC(C4)C2)C3)c1 (single isomer, unassigned; (+)) [7 (R enantiomer), (+)-2-adamantan-1-yl-3-(4,6-dimethyl-pyridin-2-yl)-thiazolidin-4-one, reference compound]
- EC50 [2]: 0.178 µM
- IC50 [3]: > 600 µM

Compound: Cc1cc(C)nc(N2C(=O)CSC2C23CC4CC(CC(C4)C2)C3)c1 (stereo not shown) [Compound 7, 2-adamantan-1-yl-3-(4,6-dimethylpyridin-2-yl)-thiazolidin-4-one]
- EC50 [2]: 0.35 ± 0.175 µM
- EC50 [4]: > 12 µM
- CC50 [5]: 42 ± 8.1 µM

Compound: Cc1ccnc(N2C(=O)CSC2C23CC4CC(CC(C4)C2)C3)n1 (stereo not shown) [Compound 10, 2-Adamantan-1-yl-3-(4-methylpyrimidin-2-yl)-thiazolidin-4-one]
- fold reduction in antiviral potency (anti-HIV-1) [6]: 6 fold

Compound: Cc1cc(C)nc(N2C(=O)CSC2CC23CC4CC(CC(C4)C2)C3)n1 (stereo not shown) [Compound 12, 2-Adamantan-1-ylmethyl-3-(2,6-methylpyrimidin-2-yl)-thiazolidin-4-one]
- fold reduction in antiviral potency (anti-HIV-1) [6]: 13 fold

Compound: O=C1CSC(c2c(Cl)cccc2Cl)N1CC12CC3CC(CC(C3)C1)C2 (stereo not shown) [Compound 24, 3-Adamantan-1-ylmethyl-2-(2,6-dichlorophenyl)-thiazolidin-4-one]
- IC50 [3]: ≥ 600 µM

Compound: O=C1CSC(c2c(Cl)cccc2Cl)N1CCC12CC3CC(CC(C3)C1)C2 (stereo not shown) [Compound 25, 3-(2-Adamantan-1-ylethyl)-2-(2,6-dichlorophenyl)-thiazolidin-4-one]
- IC50 [3]: > 600 µM

Compound: O=C1CSC(c2c(F)cccc2F)N1CC12CC3CC(CC(C3)C1)C2 (stereo not shown) [Compound 28, 3-Adamantan-1-ylmethyl-2-(2,6-difluorophenyl)-thiazolidin-4-one]
- IC50 [3]: > 600 µM

Compound: O=C1CSC(c2c(F)cccc2F)N1CCC12CC3CC(CC(C3)C1)C2 (stereo not shown) [Compound 29, 3-(2-Adamantan-1-ylethyl)-2-(2,6-difluorophenyl)-thiazolidin-4-one]
- IC50 [3]: ≥ 600 µM
